Holding throughout (format): cell-based
The target in experiment [1] is T1, Kir1.1 (S44D) (Rattus norvegicus, UniProt P35560, S44D).
T1 sequence (P35560 1-391 S44D): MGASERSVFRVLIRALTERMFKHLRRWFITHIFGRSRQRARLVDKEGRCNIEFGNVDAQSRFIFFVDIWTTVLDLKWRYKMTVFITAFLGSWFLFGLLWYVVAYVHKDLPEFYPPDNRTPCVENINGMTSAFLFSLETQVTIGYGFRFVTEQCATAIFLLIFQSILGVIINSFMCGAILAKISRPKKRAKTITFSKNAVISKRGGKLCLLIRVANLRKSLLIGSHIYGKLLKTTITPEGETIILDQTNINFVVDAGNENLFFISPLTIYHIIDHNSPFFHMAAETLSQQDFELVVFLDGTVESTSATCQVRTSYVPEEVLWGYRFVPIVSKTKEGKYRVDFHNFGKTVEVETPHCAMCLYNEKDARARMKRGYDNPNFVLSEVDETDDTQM
Kind of experiment: Tl+ flux assay, tetracycline-inducible Kir1.1-S44D T-REx-HEK-293 cells. The conditions noted are these: IC50 Kir1.1, Tl+ flux, mean ± SEM (n = 3). The essentials:
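Monoclonal C1 T-REx-HEK-293 Kir1.1-S44D cells were grown in DMEM with 10% FBS, penicillin/streptomycin, 5 μg/mL blasticidin S and 250 μg/mL hygromycin. Channel expression was induced overnight with tetracycline. Cells were loaded with FluoZin-2 and pre-treated with test compound from 1:3 serial dilutions. Extracellular Tl+ was then added and fluorescence imaged kinetically at 20–23°C. CRC, mean ± SEM, n = 3.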

The target of experiment [2] is T2, Kir2.3 (Homo sapiens, UniProt P48050).
T2 sequence (P48050 1-445): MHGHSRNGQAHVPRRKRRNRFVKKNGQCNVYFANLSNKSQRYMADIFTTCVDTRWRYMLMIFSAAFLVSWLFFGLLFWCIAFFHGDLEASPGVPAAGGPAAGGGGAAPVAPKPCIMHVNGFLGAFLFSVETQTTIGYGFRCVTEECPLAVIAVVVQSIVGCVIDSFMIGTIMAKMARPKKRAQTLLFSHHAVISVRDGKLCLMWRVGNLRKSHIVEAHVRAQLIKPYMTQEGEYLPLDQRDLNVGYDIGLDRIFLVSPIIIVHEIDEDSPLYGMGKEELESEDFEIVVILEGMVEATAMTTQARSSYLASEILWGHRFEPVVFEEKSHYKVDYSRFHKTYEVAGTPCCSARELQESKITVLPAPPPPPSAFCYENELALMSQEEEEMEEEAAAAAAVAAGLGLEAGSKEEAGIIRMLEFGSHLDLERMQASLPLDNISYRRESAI
The experiment can be described thus: Two-electrode voltage clamp in Xenopus oocytes, Kir2.3. The essentials:
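Stage V–VI Xenopus oocytes were defolliculated with 1 mg/mL collagenase and injected with 0.5–10 ng cRNA. They were kept at 16°C in modified L-15 for 24–72 h. Two-electrode voltage clamp at 20–23°C: held at −75 mV and stepped to −120 mV for 200 ms every 5 s, with current at −120 mV tracked over time. Test compound (50 μM) was perfused, then 2 mM Ba2+. Time constant of inhibition derived.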

Experiment [3] addresses T2, Kir2.3. Kind of experiment: Whole-cell patch clamp, T-REx-HEK-293-Kir2.3 cells. A digest of the protocol:
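Monoclonal T-REx-HEK-293-Kir2.3 cells were patched after overnight induction with tetracycline (1 μg/mL). Pipette: 135 mM KCl, 1 mM MgCl2 (reduced against rundown), 1 mM EGTA, 10 mM HEPES, 2 mM Na2ATP, pH 7.3. Bath: 135 mM NaCl, 5 mM KCl, pH 7.4. Held at −75 mV and ramped −120 to 120 mV every 5 s, at 20–23°C. Test compound was bath-applied, then 2 mM BaCl2. CRC n = 4–6. τ taken from the time course.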
(In patch-clamp work, channel activity is measured electrically.)

Experiment [4] deals with T3, wild type Kir7.1 (Homo sapiens, UniProt O60928).
T3 sequence (O60928 1-360): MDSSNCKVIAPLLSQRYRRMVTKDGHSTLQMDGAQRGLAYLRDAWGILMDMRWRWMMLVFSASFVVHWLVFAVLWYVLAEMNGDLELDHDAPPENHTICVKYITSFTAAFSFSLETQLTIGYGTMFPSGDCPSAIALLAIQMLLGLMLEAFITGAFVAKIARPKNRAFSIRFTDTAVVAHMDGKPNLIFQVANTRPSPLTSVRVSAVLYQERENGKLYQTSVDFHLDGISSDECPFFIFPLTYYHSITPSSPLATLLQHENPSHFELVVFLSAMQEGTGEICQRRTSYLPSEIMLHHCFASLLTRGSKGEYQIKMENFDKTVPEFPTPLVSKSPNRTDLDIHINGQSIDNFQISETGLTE
The experiment can be described thus: Whole-cell patch clamp, wild type Kir7.1 in transfected HEK-293 cells. A digest of the protocol:
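HEK-293 cells were transiently co-transfected with channel plus an EGFP marker (Lipofectamine). Pipette: 135 mM KCl, 2 mM MgCl2, 1 mM EGTA, 10 mM HEPES, 2 mM Na2ATP, pH 7.3. Bath: 135 mM NaCl, 5 mM KCl, pH 7.4; some runs used 50 mM KCl. Held at −75 mV and ramped −120 to 120 mV every 5 s, at 20–23°C. Test compound was bath-applied for 2–10 min, then 2 mM BaCl2. CRC n = 4–7. τ taken from the time course.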

[5] abbreviates: whole-cell patch clamp, 30 μM, mean ± SEM, n = 4.

By IC50 is commonly meant the concentration that gives 50% inhibition. Low readings indicate greater potency, high ones weaker potency. The term inhibition denotes the change of the read-out against control, counted positive when it falls.

With `Cc1ccc(OCC(O)Cn2c(=N)n(Cc3ccccc3)c3ccccc32)cc1` (centres unmarked) [Compound 1, 1-(3-benzyl-2-imino-2,3-dihydro-1H-benzo[d]imidazol-1-yl)-3-(p-tolyloxy)propan-2-ol], the IC50 in experiment [1] is 10.8 ± 3.8 µM; in experiment [3] (IC50 Kir2.3, whole-cell patch clamp, T-REx-HEK-293-Kir2.3), ~1 µM; in experiment [4] (IC50 Kir7.1, whole-cell patch clamp, wild type Kir7.1, HEK-293) it was ~1 µM. In addition, in experiment [2] (TEVC oocytes, 50 μM, n = 7), the “time constant (τ) of Kir2.3 inhibition” value is 154 ± 32 s. In addition, the inhibition at 50 µM in experiment [2] (read-out: inhibition of Kir2.3) amounted to 80.9 ± 5%. Also, the “time constant for inhibition of Kir2.3” value in experiment [3] (setting [5]) amounted to 23 ± 2 s. In experiment [4] (whole-cell patch clamp, 10 μM, n = 4), the “effect on wild type Kir7.1 activity” value is given as “near complete inhibition”. Also, the “time constant for inhibition of Kir7.1” value in experiment [4] (setting [5]) is recorded as 14 ± 2 s.
